Assay results collected from several papers.
Target: Bone morphogenetic protein receptor type-2 (BMPR2, Homo sapiens, UniProt Q13873)
Residues used in one study (Q13873 27-1038): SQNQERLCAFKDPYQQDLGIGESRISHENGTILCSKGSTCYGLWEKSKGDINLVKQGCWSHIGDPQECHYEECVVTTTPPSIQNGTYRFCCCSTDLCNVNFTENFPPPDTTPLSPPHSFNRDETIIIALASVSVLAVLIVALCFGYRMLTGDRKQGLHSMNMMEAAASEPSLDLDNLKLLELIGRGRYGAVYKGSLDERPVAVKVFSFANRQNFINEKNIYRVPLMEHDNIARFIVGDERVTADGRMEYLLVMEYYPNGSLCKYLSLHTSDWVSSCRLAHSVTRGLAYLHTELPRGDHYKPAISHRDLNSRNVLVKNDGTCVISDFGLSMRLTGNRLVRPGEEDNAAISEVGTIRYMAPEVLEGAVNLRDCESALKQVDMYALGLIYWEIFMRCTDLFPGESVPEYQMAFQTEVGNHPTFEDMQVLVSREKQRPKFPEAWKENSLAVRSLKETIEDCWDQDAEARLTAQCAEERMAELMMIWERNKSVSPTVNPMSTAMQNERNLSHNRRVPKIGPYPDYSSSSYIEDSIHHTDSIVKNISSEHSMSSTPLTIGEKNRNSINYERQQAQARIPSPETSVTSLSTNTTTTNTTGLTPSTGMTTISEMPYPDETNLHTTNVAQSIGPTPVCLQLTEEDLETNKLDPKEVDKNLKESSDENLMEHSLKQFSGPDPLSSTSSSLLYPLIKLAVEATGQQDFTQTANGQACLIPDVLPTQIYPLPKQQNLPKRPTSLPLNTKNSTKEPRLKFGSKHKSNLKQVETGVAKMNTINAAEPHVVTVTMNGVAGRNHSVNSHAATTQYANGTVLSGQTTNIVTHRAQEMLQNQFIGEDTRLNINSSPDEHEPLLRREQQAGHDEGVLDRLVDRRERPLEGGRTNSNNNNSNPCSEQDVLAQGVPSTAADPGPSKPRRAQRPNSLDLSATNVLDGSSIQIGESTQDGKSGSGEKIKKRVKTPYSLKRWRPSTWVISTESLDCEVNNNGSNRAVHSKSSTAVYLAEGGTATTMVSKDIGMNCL

| Compound | test | setting | endpoint | value |
| --- | --- | --- | --- | --- |
| Cn1c2c(c3ccc(Cl)c(Cl)c31)C(C#N)C1(CCNCC1)NC2=O (racemic) | thermal stability, DSF | 10 µM | ΔTm | 0.3 °C |
| Cn1cncc1C1=CN(c2ncnc3[nH]cnc23)CCS1 | enzyme activity, inhibitor, radiometric | 2 µM | inhibition | 74% |
| Cn1nc(C(F)(F)F)cc1-c1cnc(N2CCc3cc(S(=O)(=O)Nc4c(F)cc(Cl)cc4F)cc(N4CCCC4=O)c32)nc1 | cell-free assay, competition with immobilised ligand | 1 µM | remaining binding | 77% |
| Cn1c2c(c3ccc(Cl)c(Cl)c31)C(C#N)C(C)(C)NC2=O (stereo not shown) | thermal stability, DSF | 10 µM | ΔTm | 1.4 °C |
| COc1cc(Cl)c(C(=O)N[C@@H](CN[C@H]2CC[C@@H](N)CC2)Cc2ccc(C#N)cc2)cc1-c1ccc(CN[C@H](C)c2ccc(C)cc2)o1 | enzyme activity, inhibitor | 1 µM | remaining activity | 99% |
| Nc1ncnc2occ(-c3ccc(NC(=O)Nc4cc(C(F)(F)F)ccc4F)cc3)c12 | cell-free assay | 20 µM | remaining signal | 60% |
| CS(=O)(=O)Nc1cccc(-c2csc(NC(=O)CSc3nc4nccnc4c(=O)n3CCc3ccccc3)n2)c1 | enzyme activity, inhibitor | 10 µM | inhibition | 3% |
| Cn1c2c(Cl)c(Cl)ccc2c2cn[nH]c(=O)c21 | thermal stability, DSF | 10 µM | ΔTm | 2.9 °C |
| Cc1sc(C(=O)NC2COC2)cc1-n1cc(NC(=O)Nc2c(F)cccc2Cl)cn1 | enzyme activity, inhibitor | 10 µM | remaining activity | 84.5% |
| COc1cc(-c2cn(C3CCc4c(F)cccc4N(CC(F)(F)F)C3=O)nn2)ccc1-n1cnc(C)c1 (stereo not shown) | cell-free assay, competition with immobilised ligand | 1 µM | remaining binding | 100% |
| CC(C)(O)[C@H]1CC[C@H](Nc2ccc3ncc(-c4cccc(C(F)(F)F)c4)n3n2)CC1 | enzyme activity, inhibitor | 1 µM | remaining activity | 37.3% |
| O=C(Nc1ccc(Oc2ccc(F)cc2)cc1)N1CCc2ncccc2[C@H]1c1ccc(F)cc1 | cell-free assay, competition with immobilised ligand | 1 µM | remaining binding | 96% |
| O=C(Nc1cnn(-c2csc(C(=O)NC3COC3)c2)c1)Nc1c(F)cccc1Cl | enzyme activity, inhibitor | 5 µM | remaining activity | 77.2% |
